Source: ChEMBL document CHEMBL5154784, “Design, Synthesis, Biological Evaluation, and Computational Studies of Novel Ureidopropanamides as Formyl Peptide Receptor 2 (FPR2) Agonists to Target the Resolution of Inflammation in Central Nervous System Disorders” (J Med Chem, 2022)

What was measured:
[1] = biological target: T1, N-formyl peptide receptor 2 (Homo sapiens, UniProt P25090); test: Agonist activity at human FPR2 transfected in human HL-60 cells assessed as increase in calcium mobilization measured every 5 seconds for 240 secs by Fluo-4-AM dye based fluorescence assay; type: functional, cell-based
T1 sequence (P25090 whole entry): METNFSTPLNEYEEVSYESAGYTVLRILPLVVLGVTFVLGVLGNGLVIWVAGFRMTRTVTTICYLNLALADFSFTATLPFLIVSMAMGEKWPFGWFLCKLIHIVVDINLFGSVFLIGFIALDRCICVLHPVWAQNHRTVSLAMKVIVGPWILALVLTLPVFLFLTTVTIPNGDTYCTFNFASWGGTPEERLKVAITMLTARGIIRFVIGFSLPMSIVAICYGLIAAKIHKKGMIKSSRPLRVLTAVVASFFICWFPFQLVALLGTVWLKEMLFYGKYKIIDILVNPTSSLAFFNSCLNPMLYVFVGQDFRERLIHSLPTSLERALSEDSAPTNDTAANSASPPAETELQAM

[2] = biological target: T1, N-formyl peptide receptor 2; test: Antagonist activity at human FPR2 transfected in human HL-60 cells assessed as inhibition of WKYMVM-induced intracellular calcium mobilization preincubated for 10 mins followed by WKYMVM addition measured every 5 seconds for 240 secs by Fluo-4-AM dye based fluorescence assay; type: functional, cell-based
In short: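 Fluo-4-loaded FPR2-HL60 cells pre-incubated 10 min with compound (1% DMSO final), then challenged with 5 nM WKYMVM. Maximum change over baseline taken as response. IC50 by four-parameter logistic regression of at least 5–6 point curves.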

[3] = Cytotoxicity against mouse N9 cells assessed as reduction in cell viability by measuring LDH release at 0.5 to 5 uM incubated for 24 hrs by LDH assay; type: toxicity, cell-based; conditions: n9, 24 h, dose 0.5-5 µM
In short: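 N9 cells (2 × 10^4/well) given compound at 0.5 or 5 μM, alone or with LPS (E. coli O111:B4, 100 ng/mL) added 30 min later, for 24 h at 37 °C. Released LDH measured in supernatant (30 min, room temperature, 490/630 nm). Expressed as % of untreated cells, mean ± SEM, at least three experiments in triplicate.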

[4] = Cytotoxicity against mouse N9 cells assessed as reduction in cell viability incubated for 48 hrs by MTT assay; type: toxicity, cell-based
In short: (§1)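 MTT 0.5 mg/mL added for 3–4 h at 37 °C, formazan dissolved in DMSO/EtOH 1:1, absorbance read at 570 and 630 nm. Mean ± SD from at least two to three experiments in triplicate.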

fMet-Leu-Phe receptor [5] = biological target: T2, fMet-Leu-Phe receptor (Homo sapiens, UniProt P21462); test: Agonist activity at human FPR1 transfected in human HL-60 cells assessed as increase in calcium mobilization measured every 5 seconds for 240 secs by Fluo-4-AM dye based fluorescence assay; type: functional, cell-based
T2 sequence (P21462 whole entry): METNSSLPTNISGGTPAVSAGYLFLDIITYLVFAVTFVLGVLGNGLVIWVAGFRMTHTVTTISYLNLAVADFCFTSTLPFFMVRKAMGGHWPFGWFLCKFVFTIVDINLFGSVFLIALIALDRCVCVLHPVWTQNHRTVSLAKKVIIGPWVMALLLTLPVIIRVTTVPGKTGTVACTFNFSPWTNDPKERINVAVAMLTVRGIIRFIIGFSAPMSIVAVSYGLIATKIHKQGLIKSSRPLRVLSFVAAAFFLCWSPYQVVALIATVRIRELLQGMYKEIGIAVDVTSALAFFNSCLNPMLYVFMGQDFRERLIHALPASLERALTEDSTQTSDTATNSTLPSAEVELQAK

fMet-Leu-Phe receptor [6] = biological target: T2, fMet-Leu-Phe receptor; test: Antagonist activity at human FPR1 transfected in human HL-60 cells assessed as inhibition of fMLF-induced intracellular calcium mobilization preincubated for 10 mins followed by fMLF addition and measured every 5 seconds for 240 secs by Fluo-4-AM dye based fluorescence assay; type: functional, cell-based
[7] = biological target: T3, N-formyl peptide receptor 2 (Homo sapiens) (UniProt P25090); test: Agonist activity at human FPR2 transfected in HL-60 cells assessed as induction of intracellular calcium ions mobilization using WKYMVM as substrate preincubated for 10 mins followed by substrate addition and measured every 5 seconds for 240 secs by Fluo-4-AM dye based fluorescent assay relative to control; type: functional, cell-based; conditions: filed as agonist
T3 sequence (whole entry): T1 sequence (P25090 whole entry)

[8] = Metabolic stability in rat liver microsomes assessed as compound remaining at 10 uM preincubated for 10 mins followed by NADPH addition and measured after 30 mins by HPLC analysis; type: ADME, Microsome; conditions: time 40 min, read-out: Stability
In short: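 Rat liver microsomes (1.0 mg/mL protein), compound 10 μM final in 100 mM potassium phosphate pH 7.4, pre-incubated 10 min at 37 °C, then NADPH regenerating system added. After 30 min, % parent remaining by HPLC-DAD (C18, MeOH/H2O 80:20) versus incubation without NADPH system.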

[9] = Cytotoxicity against mouse N9 cells assessed as reduction in cell viability at 1 to 100 uM incubated for 48 hrs by MTT assay relative to control; type: toxicity, cell-based; conditions: n9, 48 h, dose 1-100 µM; in short: as §1
[10] = Antiinflammatory activity against Sprague-Dawley rat primary microglial cells assessed as reduction in IL-6 expression at 0.1 uM incubated for 1 hr by ELISA method (reference value: 100 +/- 2.16 %); type: functional, Microglia; design: scale not given: the % may be the effect or the level left
Microglia = test: Anti-inflammatory activity against Sprague-Dawley rat primary microglial cells assessed as reduction in IL-10 expression at 0.1 uM incubated for 1 hr by ELISA method (reference value: 100 +/- 3.9 %); type: functional; design: scale not given: the % may be the effect or the level left
[11] = Antiinflammatory activity against Sprague-Dawley rat primary microglial cells assessed as reduction in TNF-alpha expression at 0.1 uM incubated for 1 hr by ELISA method (reference value: 100 +/- […]); type: functional, Microglia; design: scale not given: the % may be the effect or the level left
[12] = Antiinflammatory activity against Sprague-Dawley rat primary microglial cells assessed as reduction in IL-1beta expression at 0.1 uM incubated for 1 hr by ELISA method (reference value: 100 +/- 13 %); type: functional, Microglia; design: scale not given: the % may be the effect or the level left

`CC1(C)CN(C(=O)[C@H](Cc2ccc(C#N)cc2)NC(=O)Nc2ccc(F)cc2)c2ccccc21` gave an EC50 [1] of 2.3 µM and an IC50 [2] of 2.7 µM.

In the case of `N#Cc1ccc(C[C@H](NC(=O)Nc2ccc(F)cc2)C(=O)N2CCCc3ccccc32)cc1`, the Activity [3] is reported as “Toxic”, the EC50 [1] is reported as 0.27 µM and the EC50 at 48 h [4] is reported as 14.7 µM. For the same compound, the EC50 (fMet-Leu-Phe receptor [5]) was 1.2 µM, the IC50 (fMet-Leu-Phe receptor [6]) was 24.2 µM and the Efficacy [7] was 120%. It also gave an IC50 [2] of 0.013 µM and a remaining at 0.5 h, 10 µM [8] of 10%.

With `N#Cc1ccc(C[C@@H](NC(=O)Nc2ccc(F)cc2)C(=O)N2CCCc3ccccc32)cc1` the EC50 [1] was 0.25 µM, the EC50 at 48 h [4] was 13.7 µM and the EC50 (fMet-Leu-Phe receptor [5]) was 0.44 µM. The IC50 (fMet-Leu-Phe receptor [6]) was 17.4 µM, the Efficacy [7] was 175% and the IC50 [2] was 0.012 µM. The remaining at 0.5 h, 10 µM [8] was 7%.

For `N#Cc1ccc(C[C@H](NC(=O)Nc2ccc(F)cc2)C(=O)N2CCC(F)(F)CC2)cc1`, the EC50 [1] was 19.5 µM, the EC50 at 48 h [4] was greater than 100 µM and the Activity [9] was 9%. The Efficacy [7] was 80%, the IC50 [2] was 30.1 µM and the remaining at 0.5 h, 10 µM [8] was 67%.

Work on `N#Cc1ccc(C[C@H](NC(=O)Nc2ccc(F)cc2)C(=O)N2CCCC2)cc1` yielded an EC50 [1] of 3.1 µM, an EC50 at 48 h [4] greater than 100 µM and an EC50 (fMet-Leu-Phe receptor [5]) of 15.3 µM. For the same compound, the IC50 (fMet-Leu-Phe receptor [6]) was 33.8 µM, the Activity [9] was 55% and the Efficacy [7] was 100%. It also gave an IC50 [2] of 6.4 µM.

`N#Cc1ccc(C[C@H](NC(=O)Nc2ccc(F)cc2)C(=O)N2Cc3ccc(F)cc3C2)cc1` gave an EC50 [1] of 1.7 µM, an EC50 at 48 h [4] of 18.2 µM and an EC50 (fMet-Leu-Phe receptor [5]) of 3.3 µM. It also gave an Efficacy [7] of 70% and an IC50 [2] of 4.4 µM.

With `N#Cc1ccc(C[C@@H](NC(=O)Nc2ccc(F)cc2)C(=O)N2CCCCC2)cc1` the EC50 [1] was 13.4 µM, the IC50 [2] was 49.3 µM and the remaining at 0.5 h, 10 µM [8] was 25%.

With `N#Cc1ccc(C[C@@H](NC(=O)Nc2ccc(F)cc2)C(=O)N2CCc3ccc(F)cc32)cc1` the Activity [3] was “Toxic” and the remaining at 0.5 h, 10 µM [8] was 28%.

H-WRWWWW-NH2 gave an Activity [10] of 108%, an Activity (Microglia) of 103% and an Activity [11] of 121%. The Activity [12] was 103%.

Work on `N#Cc1ccc(C[C@H](NC(=O)Nc2ccc(F)cc2)C(=O)N2CCc3ccc(F)cc3C2)cc1` yielded an EC50 [1] of 0.45 µM, an IC50 [2] of 0.26 µM and a remaining at 0.5 h, 10 µM [8] of 8%.

Work on `N#Cc1ccc(C[C@@H](NC(=O)Nc2ccc(F)cc2)C(=O)N2CCc3ccc(F)cc3C2)cc1` yielded an EC50 [1] of 0.62 µM, an IC50 [2] of 0.24 µM and a remaining at 0.5 h, 10 µM [8] of 14%.

Compound `N#Cc1ccc(C[C@@H](NC(=O)Nc2ccc(F)cc2)C(=O)N2CCc3cccnc32)cc1` has an EC50 [1] of 1.1 µM, an IC50 [2] of 1.2 µM and a remaining at 0.5 h, 10 µM [8] of 10%.

`N#Cc1ccc(C[C@@H](NC(=O)Nc2ccc(F)cc2)C(=O)NC2CCCCNC2=O)cc1` (some centres not stated) gave an EC50 [1] of 1 µM, an EC50 at 48 h [4] greater than 100 µM and an EC50 (fMet-Leu-Phe receptor [5]) of 4.2 µM. For the same compound, the IC50 (fMet-Leu-Phe receptor [6]) was 40.4 µM, the Activity [9] was 36% and the Efficacy [7] was 140%. For the same compound, the IC50 [2] was 3.8 µM and the remaining at 0.5 h, 10 µM [8] was 78%.

In the case of `N#Cc1ccc(C[C@H](NC(=O)Nc2ccc(F)cc2)C(=O)N2Cc3ccccc3C2)cc1`, the Activity [3] is reported as “Non-Toxic”, the EC50 [1] is reported as 0.34 µM and the IC50 [2] is reported as 4.4 µM. For the same compound, the remaining at 0.5 h, 10 µM [8] was 31%.

In the case of `N#Cc1ccc(C[C@H](NC(=O)Nc2ccc(F)cc2)C(=O)N2CCc3cc(F)ccc32)cc1`, the Activity [3] is reported as “Non-Toxic”, the EC50 [1] is reported as 0.16 µM and the EC50 at 48 h [4] is reported as 29.4 µM. The EC50 (fMet-Leu-Phe receptor [5]) was 4.8 µM, the Efficacy [7] was 110% and the IC50 [2] was 0.21 µM. It also gave a remaining at 0.5 h, 10 µM [8] of 19%.
